Test results published in ChEMBL document CHEMBL5154764, “Development of small molecules that work cooperatively with ciprofloxacin to clear salmonella biofilms in a chronic gallbladder carriage model” (Eur J Med Chem, 2022).
Activity calls are given as the source filed them. The rule behind the calls is not given here.

Legend:
Salmonella typhimurium [1] = assay: Antibiofilm activity against Salmonella typhimurium ATCC 14028 assessed as inhibition of biofilm formation incubated for 24 hrs by crystal violet staining based spectrophotometry; type: functional, organism-based, Salmonella enterica subsp. enterica serovar Typhimurium; details: Salmonella enterica, ATCC 14028, 24 h
Outline: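 LB overnight cultures (37 °C) set to OD600 0.8, diluted 1:100 into TSB diluted 1:20 in water. Compound at 0.2–100 μM or DMSO added at inoculation. Grown 24 h at 30 °C with nutation, washed, heat-fixed (60 °C, 1 h), stained with crystal violet, dye solubilized in acetic acid, read at 570 nm. IC50 from variable-slope fit of % biofilm vs log concentration. Mean ± SD of three biological replicates.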

Salmonella typhimurium [2] = assay: Antibiofilm activity against Salmonella typhimurium ATCC 14028 assessed as biofilm dispersal effect incubated for 24 hrs by crystal violet staining based spectrophotometry; type: functional, organism-based, Salmonella enterica subsp. enterica serovar Typhimurium; details: Salmonella enterica, ATCC 14028, 24 h
Outline: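 Biofilms grown 24 h at 30 °C with nutation in TSB diluted 1:20, from 1:100-diluted LB overnight cultures set to OD600 0.8. Crystal violet staining, acetic acid solubilization, 570 nm read-out. EC50 from variable-slope fit of % biofilm remaining vs log concentration. Mean ± SD of three biological replicates.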

Salmonella typhimurium [3] = assay: (§1) Antibacterial activity against Salmonella typhimurium ATCC 14028 infected in 129X1/SvJ NRAMP +/+ mouse gallstone model assessed as log reduction in bacterial burden in gallblader at 5 mg/kg/day, ip administered for 5 to 15 consecutive days of post infection and measured on day 15 in presence of 1 mg/kg/day ciprofloxacin; type: functional, Salmonella enterica subsp. enterica serovar Typhimurium; details: time 10 day
Outline: (§2)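 129X1/SvJ NRAMP+/+ mice given a lithogenic diet (chow plus 1% cholesterol, 0.5% cholic acid) for 8 weeks. Infected i.p. with ~10^3 CFU in 200 μL PBS. Treated daily i.p. on days 5–15 post-infection; vehicle 5% DMSO in PBS. Day 15: gallbladder, liver and spleen homogenized in 1 mL PBS, serially diluted and plated on LB agar (37 °C, 16 h) for CFU counts. One-way ANOVA with Tukey correction.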

Salmonella typhimurium [4] = assay: Antibacterial activity against Salmonella typhimurium ATCC 14028 assessed as bacterial growth inhibition at >=100 uM; type: functional, organism-based; details: Salmonella enterica subsp. enterica serovar Typhimurium
Salmonella typhimurium [5] = assay: Antibacterial activity against Salmonella typhimurium ATCC 14028 assessed as bacterial growth inhibition at >=12.5 uM; type: functional, organism-based; details: Salmonella enterica subsp. enterica serovar Typhimurium
Salmonella typhimurium [6] = assay: Antibacterial activity against Salmonella typhimurium ATCC 14028 assessed as bacterial growth inhibition at >= 50 uM; type: functional, organism-based; details: Salmonella enterica subsp. enterica serovar Typhimurium
Salmonella typhimurium [7] = assay: Antibacterial activity against Salmonella typhimurium ATCC 14028 infected in 129X1/SvJ NRAMP +/+ mouse gallstone model assessed as reduction in bacterial burden in liver at 2 mg/kg/day, ip administered from 5 to 15 consecutive days and measured on day 15; type: functional, organism-based; details: Salmonella enterica subsp. enterica serovar Typhimurium, time 10.0 day; outline: as §2
Salmonella typhimurium [8] = assay: Antibacterial activity against Salmonella typhimurium ATCC 14028 infected in 129X1/SvJ NRAMP +/+ mouse gallstone model assessed as reduction in bacterial burden in spleen at 2 mg/kg/day, ip administered from 5 to 15 consecutive days and measured on day 15; type: functional, organism-based; details: Salmonella enterica subsp. enterica serovar Typhimurium, time 10.0 day; outline: as §2
Salmonella typhimurium [9] = assay: Antibacterial activity against Salmonella typhimurium ATCC 14028 infected in 129X1/SvJ NRAMP +/+ mouse gallstone model assessed as log reduction in bacterial burden in gallblader at 4 mg/kg/day, ip administered from 5 to 15 consecutive days and measured on day 15; type: functional, Salmonella enterica subsp. enterica serovar Typhimurium; details: time 10 day; outline: as §2
Salmonella typhimurium [10] = assay: as §1, with “at 10” for “at 5”, “administered from” for “administered for”, “days” for “days of post infection”; type: functional, Salmonella enterica subsp. enterica serovar Typhimurium; details: time 10 day

`Cc1ccccc1CN1CCC(CN(C)Cc2ccsc2)CC1` showed an IC50 (Salmonella typhimurium [1]) of 6.3 µM and an EC50 (Salmonella typhimurium [2]) of 247 µM.
In the case of `CN(Cc1ccsc1)CC1CCN(CCc2cccc(Cl)c2Cl)CC1`, the “log(activity)” value (Salmonella typhimurium [3]) is reported as 1.5.
Compound `CN(Cc1ccsc1)CC1CCN(Cc2ccc(F)c(F)c2)CC1` has an IC50 (Salmonella typhimurium [1]) of 7.2 µM and an EC50 (Salmonella typhimurium [2]) of 3800 µM.
With `CN(Cc1ccsc1)CC1CCN(Cc2cccc(I)c2)CC1` the IC50 (Salmonella typhimurium [1]) was 10 µM and the EC50 (Salmonella typhimurium [2]) was 92 µM.
Work on `CN(Cc1ccsc1)CC1CCNCC1` yielded an IC50 (Salmonella typhimurium [1]) of 138 µM and an EC50 (Salmonella typhimurium [2]) of 442 µM.
`CN(Cc1ccsc1)CC1CCN(Cc2cc(Cl)ccc2Cl)CC1` showed an IC50 (Salmonella typhimurium [1]) of 15.8 µM and an EC50 (Salmonella typhimurium [2]) of 196 µM.
In the case of `CN(Cc1ccsc1)CC1CCN(CCc2cc(Br)cc(Br)c2)CC1`, the IC50 (Salmonella typhimurium [1]) is reported as 3.4 µM, the EC50 (Salmonella typhimurium [2]) is reported as 42 µM and the “growth inhibition (GI)” value (Salmonella typhimurium [4]) is reported as “Active”.
With `CC(C)c1ccc(CCN2CCC(CN(C)Cc3ccsc3)CC2)cc1` the IC50 (Salmonella typhimurium [1]) was 2.3 µM, the EC50 (Salmonella typhimurium [2]) was 123 µM and the “growth inhibition (GI)” value (Salmonella typhimurium [5]) was “Active”.
`CN(Cc1ccsc1)CC1CCN(CCCc2ccccc2F)CC1` was tested, and the IC50 (Salmonella typhimurium [1]) was 11.5 µM and the EC50 (Salmonella typhimurium [2]) was 221 µM.
For `CN(Cc1ccsc1)CC1CCN(CCc2cc(Cl)cc(Cl)c2)CC1`, the IC50 (Salmonella typhimurium [1]) was 1.6 µM, the EC50 (Salmonella typhimurium [2]) was 45 µM and the “growth inhibition (GI)” value (Salmonella typhimurium [6]) was “Active”.
`CN(Cc1ccsc1)CC1CCN(CCCc2ccccc2)CC1` gave an IC50 (Salmonella typhimurium [1]) of 78.1 µM and an EC50 (Salmonella typhimurium [2]) greater than 12000 µM.
For `CN(Cc1ccsc1)CC1CCN(CCc2cc(F)cc(F)c2)CC1`, the IC50 (Salmonella typhimurium [1]) was greater than 200 µM, the EC50 (Salmonella typhimurium [2]) was greater than 12000 µM and the “growth inhibition (GI)” value (Salmonella typhimurium [6]) was “Active”.
`CN(Cc1ccsc1)CC1CCN(CCc2ccc(Cl)cc2)CC1` gave an IC50 (Salmonella typhimurium [1]) of 3 µM and an EC50 (Salmonella typhimurium [2]) of 69 µM.
Work on `CN(Cc1ccsc1)CC1CCN(Cc2ccc(Br)cc2)CC1` yielded an IC50 (Salmonella typhimurium [1]) of 8.5 µM and an EC50 (Salmonella typhimurium [2]) of 127 µM.
`CN(Cc1ccsc1)CC1CCN(Cc2ccc(I)cc2)CC1` showed an IC50 (Salmonella typhimurium [1]) of 5.7 µM and an EC50 (Salmonella typhimurium [2]) of 77 µM.
`CN(Cc1ccsc1)CC1CCN(CCc2cccc(Cl)c2)CC1` was tested, and the IC50 (Salmonella typhimurium [1]) was 2 µM, the EC50 (Salmonella typhimurium [2]) was 135 µM and the “growth inhibition (GI)” value (Salmonella typhimurium [4]) was “Active”.
`CN(Cc1ccsc1)CC1CCN(CCCc2ccccc2Cl)CC1` showed an IC50 (Salmonella typhimurium [1]) of 5.4 µM and an EC50 (Salmonella typhimurium [2]) of 59 µM.
`CN(Cc1ccsc1)CC1CCN(CCc2cccc(I)c2)CC1` gave an IC50 (Salmonella typhimurium [1]) of 4 µM and an EC50 (Salmonella typhimurium [2]) of 44 µM.
`CN(Cc1ccsc1)CC1CCN(CCc2ccccc2Br)CC1` was tested, and the IC50 (Salmonella typhimurium [1]) was 7.2 µM and the EC50 (Salmonella typhimurium [2]) was 308 µM.
`CNCC1CCN(CCc2ccccc2F)CC1` was tested, and the “growth inhibition (GI)” value (Salmonella typhimurium [4]) was “Active”.
For `O=C(O)c1cn(C2CC2)c2cc(N3CCNCC3)c(F)cc2c1=O` [CIPROFLOXACIN], the Activity (Salmonella typhimurium [7]) was “Active”, the Activity (Salmonella typhimurium [8]) was “Active” and the “log(activity)” value (Salmonella typhimurium [9]) was 3.
For `CN(Cc1ccsc1)CC1CCN(CCc2cccc(F)c2)CC1`, the IC50 (Salmonella typhimurium [1]) was 6.9 µM and the EC50 (Salmonella typhimurium [2]) was 388 µM.
`CN(Cc1ccsc1)CC1CCN(CCc2ccc(F)c(F)c2)CC1` was tested, and the IC50 (Salmonella typhimurium [1]) was 3 µM and the EC50 (Salmonella typhimurium [2]) was 87 µM.
`CN(Cc1ccsc1)CC1CCN(CCc2ccc(-c3ccccc3)cc2)CC1` was tested, and the “log(activity)” value (Salmonella typhimurium [3]) was 3.5 and the “growth inhibition (GI)” value (Salmonella typhimurium [5]) was “Active”.
`CN(Cc1ccsc1)CC1CCN(CCc2ccccc2F)CC1` was tested, and the IC50 (Salmonella typhimurium [1]) was 5.7 µM, the EC50 (Salmonella typhimurium [2]) was 829 µM and the “log(activity)” value (Salmonella typhimurium [3]) was 2. The “log(activity)” value (Salmonella typhimurium [10]) was 3.
Compound `CN(Cc1ccsc1)CC1CCN(Cc2ccccc2Br)CC1` has an IC50 (Salmonella typhimurium [1]) of 4.9 µM and an EC50 (Salmonella typhimurium [2]) of 79 µM.
`CN(Cc1ccsc1)CC1CCN(Cc2ccccc2C(F)(F)F)CC1` was tested, and the IC50 (Salmonella typhimurium [1]) was 20.9 µM, the EC50 (Salmonella typhimurium [2]) was 140 µM and the “growth inhibition (GI)” value (Salmonella typhimurium [4]) was “Active”.
`CN(Cc1ccsc1)CC1CCN(Cc2cccc(F)c2)CC1` was tested, and the IC50 (Salmonella typhimurium [1]) was 8.7 µM and the EC50 (Salmonella typhimurium [2]) was 1050 µM.
